# According to ChEMBL document CHEMBL3865839, “Short Route to the Total Synthesis of Natural Muricadienin and Investigation of Its Cytotoxic Properties” (J Nat Prod, 2016):
# Activity calls are given as the source filed them. No cut-off for these calls is given here.
# Columns and labels:
# [1] = Cytotoxicity against HEK293 cells assessed as reduction in cell viability after 24 hrs by MTT assay; assay type: functional, cell-based; conditions: Homo sapiens, HEK293, 24 h
# Procedure, shortened: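 HEK293 (HPA Culture Collections) monolayers in DMEM with 10% FBS and 1% penicillin–streptomycin, 37 °C, humidified 5% CO2. Compound dissolved in DMSO, then diluted in culture medium. Antiproliferative read-out by MTT tetrazolium reduction to formazan. Etoposide run as positive control. IC50 determined.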
# HEK293 [2] = assay: Induction of apoptosis in HEK293 cells assessed as viable cells at 0.48 uM after 24 hrs by Annexin V/propidium iodide-dual staining based FACS analysis (reference value: 90.31%); assay type: functional; conditions: Homo sapiens, HEK293, 24 h; read-out: Activity
# HEK293 [3] = assay: Induction of apoptosis in HEK293 cells assessed as early apoptotic cells at 0.48 uM after 24 hrs by Annexin V/propidium iodide-dual staining based FACS analysis (reference value: 2.04%); assay type: functional, Homo sapiens
# HEK293 [4] = assay: Induction of apoptosis in HEK293 cells assessed as late apoptotic cells at 0.48 uM after 24 hrs by Annexin V/propidium iodide-dual staining based FACS analysis (reference value: 4.30%); assay type: functional, Homo sapiens
# HEK293 [5] = assay: Induction of apoptosis in HEK293 cells assessed as necrotic cells at 0.48 uM after 24 hrs by Annexin V/propidium iodide-dual staining based FACS analysis (reference value: 3.35%); assay type: functional, Homo sapiens
# HEK293 [6] = assay: Induction of apoptosis in HEK293 cells assessed as viable cells at 0.19 uM after 24 hrs by Annexin V/propidium iodide-dual staining based FACS analysis (reference value: 90.31%); assay type: functional; conditions: Homo sapiens, HEK293, 24 h; read-out: Activity
# HEK293 [7] = assay: Induction of apoptosis in HEK293 cells assessed as early apoptotic cells at 0.19 uM after 24 hrs by Annexin V/propidium iodide-dual staining based FACS analysis (reference value: 2.04%); assay type: functional, Homo sapiens
# HEK293 [8] = assay: Induction of apoptosis in HEK293 cells assessed as late apoptotic cells at 0.19 uM after 24 hrs by Annexin V/propidium iodide-dual staining based FACS analysis (reference value: 4.30%); assay type: functional, Homo sapiens
# HEK293 [9] = assay: Induction of apoptosis in HEK293 cells assessed as necrotic cells at 0.19 uM after 24 hrs by Annexin V/propidium iodide-dual staining based FACS analysis (reference value: 3.35%); assay type: functional, Homo sapiens
# HEK293 [10] = assay: Induction of apoptosis in HEK293 cells assessed as viable cells at 0.1 uM after 24 hrs by Annexin V/propidium iodide-dual staining based FACS analysis (reference value: 90.31%); assay type: functional; conditions: Homo sapiens, HEK293, 24 h; read-out: Activity
# HEK293 [11] = assay: Induction of apoptosis in HEK293 cells assessed as early apoptotic cells at 0.1 uM after 24 hrs by Annexin V/propidium iodide-dual staining based FACS analysis (reference value: 2.04%); assay type: functional, Homo sapiens
# HEK293 [12] = assay: Induction of apoptosis in HEK293 cells assessed as late apoptotic cells at 0.1 uM after 24 hrs by Annexin V/propidium iodide-dual staining based FACS analysis (reference value: 4.30%); assay type: functional, Homo sapiens
# HEK293 [13] = assay: Induction of apoptosis in HEK293 cells assessed as necrotic cells at 0.1 uM after 24 hrs by Annexin V/propidium iodide-dual staining based FACS analysis (reference value: 3.35%); assay type: functional, Homo sapiens
# [14] = molecular target: T1, DNA topoisomerase 1 (Homo sapiens) (UniProt P11387); assay: Inhibition of human Top1 using pHOT as substrate assessed as suppression of relaxation of DNA supercoil at >50 uM after 30 mins by ethidium bromide-based agarose gel electrophoresis
# T1 sequence (whole entry): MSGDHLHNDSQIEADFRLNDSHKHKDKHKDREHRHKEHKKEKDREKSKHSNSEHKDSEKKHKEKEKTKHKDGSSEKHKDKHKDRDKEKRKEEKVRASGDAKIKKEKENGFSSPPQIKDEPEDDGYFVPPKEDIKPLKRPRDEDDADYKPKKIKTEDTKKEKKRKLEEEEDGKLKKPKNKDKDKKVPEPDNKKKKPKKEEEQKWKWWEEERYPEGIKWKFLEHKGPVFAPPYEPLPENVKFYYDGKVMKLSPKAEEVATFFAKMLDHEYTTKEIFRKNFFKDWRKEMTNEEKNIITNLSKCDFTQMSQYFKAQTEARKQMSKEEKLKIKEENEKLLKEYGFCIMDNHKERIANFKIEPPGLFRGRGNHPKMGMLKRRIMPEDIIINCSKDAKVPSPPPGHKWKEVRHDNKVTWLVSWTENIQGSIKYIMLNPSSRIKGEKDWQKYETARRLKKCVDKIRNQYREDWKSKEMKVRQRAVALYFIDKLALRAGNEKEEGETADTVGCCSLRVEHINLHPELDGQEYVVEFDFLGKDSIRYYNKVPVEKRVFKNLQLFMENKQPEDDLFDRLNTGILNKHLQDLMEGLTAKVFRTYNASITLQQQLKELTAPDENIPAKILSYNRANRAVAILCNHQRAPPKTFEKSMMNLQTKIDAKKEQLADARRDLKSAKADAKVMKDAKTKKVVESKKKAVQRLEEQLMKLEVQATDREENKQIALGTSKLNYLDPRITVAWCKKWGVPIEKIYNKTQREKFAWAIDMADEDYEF
# [15] = molecular target: DNA topoisomerase 2-alpha (Homo sapiens) (UniProt P11388); assay: Inhibition of human Top2alpha using pHOT as substrate assessed as suppression of relaxation of DNA supercoil at >1 uM after 30 mins administered prior to enzyme addition by ethidium bromide-based agarose gel electrophoresis
# DNA topoisomerase 2-alpha (Homo sapiens), sequence (P11388 whole entry): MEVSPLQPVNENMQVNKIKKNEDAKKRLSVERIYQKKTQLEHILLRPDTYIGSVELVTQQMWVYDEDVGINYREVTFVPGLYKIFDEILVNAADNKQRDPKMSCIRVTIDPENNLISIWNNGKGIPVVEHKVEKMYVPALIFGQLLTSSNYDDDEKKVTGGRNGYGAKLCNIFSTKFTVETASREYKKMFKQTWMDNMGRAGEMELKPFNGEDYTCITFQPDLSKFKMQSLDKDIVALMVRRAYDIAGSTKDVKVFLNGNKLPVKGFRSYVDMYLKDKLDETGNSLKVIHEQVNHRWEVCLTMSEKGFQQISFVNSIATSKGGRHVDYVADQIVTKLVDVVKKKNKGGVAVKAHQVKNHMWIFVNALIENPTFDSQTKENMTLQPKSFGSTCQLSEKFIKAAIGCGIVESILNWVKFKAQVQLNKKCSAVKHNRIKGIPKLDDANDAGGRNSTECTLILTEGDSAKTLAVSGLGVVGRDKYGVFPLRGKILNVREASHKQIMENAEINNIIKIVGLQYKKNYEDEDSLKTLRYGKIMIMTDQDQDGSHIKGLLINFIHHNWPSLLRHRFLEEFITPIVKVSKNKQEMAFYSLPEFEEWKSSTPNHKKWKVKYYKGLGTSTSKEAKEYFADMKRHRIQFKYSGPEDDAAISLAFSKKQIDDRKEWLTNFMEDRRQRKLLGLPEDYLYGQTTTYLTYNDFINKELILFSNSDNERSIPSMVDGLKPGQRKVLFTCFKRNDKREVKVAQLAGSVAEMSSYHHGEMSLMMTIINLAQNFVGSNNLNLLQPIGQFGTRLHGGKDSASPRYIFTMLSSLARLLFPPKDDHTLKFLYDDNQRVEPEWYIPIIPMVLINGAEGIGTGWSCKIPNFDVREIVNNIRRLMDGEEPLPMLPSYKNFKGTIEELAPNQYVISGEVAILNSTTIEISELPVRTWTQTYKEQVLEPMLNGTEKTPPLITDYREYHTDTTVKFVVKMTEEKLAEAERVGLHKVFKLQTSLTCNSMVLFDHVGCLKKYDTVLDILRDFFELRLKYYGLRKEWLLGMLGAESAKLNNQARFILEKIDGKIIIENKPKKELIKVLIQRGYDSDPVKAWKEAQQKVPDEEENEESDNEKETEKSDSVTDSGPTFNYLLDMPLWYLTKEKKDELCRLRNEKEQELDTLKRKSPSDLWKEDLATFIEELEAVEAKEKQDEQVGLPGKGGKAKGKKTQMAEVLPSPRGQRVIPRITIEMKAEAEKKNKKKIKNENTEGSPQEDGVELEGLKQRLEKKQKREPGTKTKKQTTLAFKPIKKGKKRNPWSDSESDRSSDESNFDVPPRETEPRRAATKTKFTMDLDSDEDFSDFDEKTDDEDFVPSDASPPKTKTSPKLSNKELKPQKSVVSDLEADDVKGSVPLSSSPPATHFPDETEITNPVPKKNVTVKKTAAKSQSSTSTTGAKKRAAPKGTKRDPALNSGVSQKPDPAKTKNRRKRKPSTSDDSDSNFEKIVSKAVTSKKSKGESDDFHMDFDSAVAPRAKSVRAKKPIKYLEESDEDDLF
# HEK293 [16] = assay: Induction of apoptosis in HEK293 cells after 24 hrs by Annexin V/propidium iodide-dual staining based FACS analysis; assay type: functional, cell-based; conditions: Homo sapiens
SMILES,IC50 [1],viability at 0.48 µM (HEK293 [2]),Activity (HEK293 [3]),Activity (HEK293 [4]),Activity (HEK293 [5]),viability at 0.19 µM (HEK293 [6]),Activity (HEK293 [7]),Activity (HEK293 [8]),Activity (HEK293 [9]),viability at 0.1 µM (HEK293 [10]),Activity (HEK293 [11]),Activity (HEK293 [12]),Activity (HEK293 [13]),inhibition [14],inhibition [15],Activity (HEK293 [16])
COc1cc([C@@H]2c3cc4c(cc3[C@@H](O[C@@H]3O[C@@H]5CO[C@@H](C)O[C@H]5[C@H](O)[C@H]3O)[C@H]3COC(=O)[C@H]23)OCO4)cc(OC)c1O [ETOPOSIDE],600 nM,–,–,–,–,–,–,–,–,–,–,–,–,–,–,–
CCCCCCCCCCCC/C=C\CC/C=C\CCCCCCCCCCCCC1=C[C@H](C)OC1=O,390 nM,48.6%,16.14%,27.32%,7.91%,67.5%,10.49%,15.3%,6.7%,82.3%,5.31%,8.09%,4.3%,Active,Active,Dose-dependent effect
